The results in this text go back to article PMC6026531 (Molecular pharmaceutics, 2017).

Data set [1] has as its system PC3 prostate tumor xenografts. The experiment in a line: In vivo MRI of PC3 tumor-bearing mice. On the set-up: species or system mouse. As to conditions: T1-weighted 3D FLASH, 0.1 mmol/kg i.v., imaged at 10, 20 and 30 min, n = 5. Put shortly: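 Male athymic nude mice carried subcutaneous PC3 xenografts (100 µL of 4×10^7 cells/mL in Matrigel) and were imaged at 5–8 mm tumor diameter on a 1.0 T scanner. Agents in saline were given i.v. at 0.1 mmol/kg Gd3+, with a gadoteridol control. Images were taken pre-contrast and every 10 min to 30 min by axial T1 spin echo (TR 500 ms, TE 8.144 ms) and coronal 3D FLASH (TR 17.362 ms, TE 6 ms, 15°). CNR was the tumor/muscle ROI signal […] normalised to noise.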

Data set [2] in a line: Relaxivity measurement of contrast agents. It is filed as physicochemical. Particulars: 1.5 T, in water, 37 °C.

On to `CC(O)CN1CCN(CC(=O)[O-])CCN(CC(=O)[O-])CCN(CC(=O)[O-])CC1.[Gd+3]` (stereo not drawn) [Gd(HP-DO3A), gadoteridol], for which the “Time of peak CNR in PC3 tumors” value in data set [1] stood at 10 min. In data set [2], this compound returned a r1 relaxivity of 2.9 mM⁻¹ s⁻¹.
In data set [2], `O=C([O-])CN1CCN(CC(=O)[O-])CCN(CC(=O)O)CCN(CC(=O)[O-])CC1.[Gd+3]` [Gd-DOTA] showed a r1 relaxivity of 2.9 mM⁻¹ s⁻¹.
